Calls of active or inactive are those of the source. No cut-off for these calls is given here.
Columns and labels:
Leishmania braziliensis = experiment: Leishmanicidal activity against extracellular promastigote stage of Leishmania braziliensis 2903 assessed as reduction of parasite load after 48 hrs by resazurin dye-based fluorometric analysis; assay type: functional, organism-based; conditions: Leishmania braziliensis, 2903, 48 h; read-out: IC50
Outline: (§1)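 Log-phase promastigotes cultured in Schneider's medium with 20% heat-inactivated FBS at 26 °C, 2.5 × 10^5 per well. DMSO-dissolved compounds added as 2-fold serial dilutions, final DMSO ≤0.2% (v/v), 48 h at 26 °C. Growth read by 2.5 mM resazurin stock, fluorescence 535/590 nm. Triplicate; IC50 by probit analysis.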

[1] = Selectivity index, ratio of CC50 for mouse NCTC-929 cells to IC50 for extracellular epimastigote stage of Trypanosoma cruzi CL-B5; assay type: functional
Trypanosoma cruzi [2] = experiment: Trypanocidal activity against extracellular epimastigote stage of Trypanosoma cruzi CL-B5 assessed as reduction of parasite load after 72 hrs by CPRG-based colorimetric analysis
[3] = Cytotoxicity against mouse NCTC-929 cells assessed as reduction of cell viability after 24 hrs by resazurin dye-based […]
Outline: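 NCTC clone 929 fibroblasts in DMEM with 10% FBS and 2 mM L-glutamine, plated at 3 × 10^4 cells/well and grown overnight at 37 °C, 5% CO2. Compounds in fresh medium for 24 h, then 2 mM resazurin solution added for 3 h. Absorbance read at 570 and 595 nm; CC50 taken as 50% viability loss versus untreated cells, by probit analysis.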

[4] = Cytotoxicity against mouse J774 cells assessed as reduction of cell viability after 24 hrs by resazurin dye-based fluorometric analysis
Outline: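 J774 macrophages in RPMI 1640 with 10% heat-inactivated FBS, seeded at 5 × 10^4 cells/well and attached 24 h at 37 °C, 5% CO2. Medium swapped for drug dilutions for 24 h. Then 2.5 mM resazurin stock added for 3 h, fluorescence read at 535 nm excitation / 590 nm emission. Triplicate; CC50 from probit analysis.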

Trypanosoma cruzi [5] = experiment: Trypanocidal activity against bloodstream trypomastigote stage of Trypanosoma cruzi Y infected in BALB/c mouse assessed as reduction of survival rate at 10 mg/kg/day, ip qd administered for 5 days measured daily until day 30 post-infection; assay type: functional, organism-based
Outline: (§2)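 Female BALB/c mice (20–24 g) infected ip with 10^4 Y-strain bloodstream trypomastigotes; only parasitemic animals used. Compounds dissolved in DMSO, freshly diluted in propylene glycol, given ip at 10 mg/kg/day for 5 days from 5 dpi, with an untreated group. Parasitemia counted by Pizzi–Brener in 5 μL tail blood at 5, 8, 10 dpi; mortality checked daily to 30 dpi.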

Trypanosoma cruzi [6] = experiment: Trypanocidal activity against bloodstream trypomastigote stage of Trypanosoma cruzi Y infected in BALB/c mouse assessed as reduction of parasitemia at 10 mg/kg/day, ip qd administered for 3 days measured on day 8 post-infection by microscopic analysis relative to control; assay type: functional; set-up: scale not given: the % may be the effect or the level left; conditions: route intraperitoneal; outline: as §2
Leishmania amazonensis [7] = experiment: Leishmanicidal activity against intracellular amastigote stage of Leishmania amazonensis MHOM/Br/79/Maria infected in mouse J774 cells assessed as reduction of parasite load after 48 hrs by resazurin dye-based fluorometric analysis; assay type: functional, organism-based
Outline: (§3)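 J774 macrophages (5 × 10^4/well) infected with stationary promastigotes at 1:10, 24 h at 33 °C then 24 h at 37 °C, 5% CO2, and washed free of promastigotes. Then 2-fold serial dilutions in triplicate for 48 h at 37 °C. Cells lysed with RPMI with 0.048% HEPES and 0.006% SDS, transformed in Schneider's 3 days at 26 °C, resazurin 3 h, fluorescence 535/590 nm.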

Trypanosoma cruzi [8] = experiment: Trypanocidal activity against bloodstream trypomastigote stage of Trypanosoma cruzi Y infected in BALB/c mouse assessed as reduction of parasitemia at 10 mg/kg/day, ip qd administered for 5 days measured on day 10 post-infection by microscopic analysis relative to control; assay type: functional; set-up: scale not given: the % may be the effect or the level left; conditions: route intraperitoneal; outline: as §2
Leishmania guyanensis = experiment: Leishmanicidal activity against extracellular promastigote stage of Leishmania guyanensis 141/93 assessed as reduction of parasite load after 48 hrs by resazurin dye-based fluorometric analysis; assay type: functional, organism-based; conditions: Leishmania guyanensis, 141/93, 48 h; read-out: IC50; outline: as §1
Leishmania infantum [9] = experiment: Leishmanicidal activity against intracellular amastigote stage of Leishmania infantum MCAN/ES/96/BCN150 infected in mouse J774 cells assessed as reduction of parasite load after 48 hrs by resazurin dye-based fluorometric analysis; assay type: functional, organism-based; outline: as §3
Trypanosoma cruzi [10] = experiment: Trypanocidal activity against intracellular amastigote stage of Trypanosoma cruzi CL-B5 infected in mouse NCTC-929 cells assessed as reduction of parasite load after 7 days by CPRG-based colorimetric analysis
Leishmania amazonensis [11] = experiment: Leishmanicidal activity against extracellular promastigote stage of Leishmania amazonensis MHOM/Br/79/Maria assessed as reduction of parasite load after 48 hrs by resazurin dye-based fluorometric analysis; assay type: functional, organism-based; outline: as §1
Leishmania infantum [12] = experiment: Leishmanicidal activity against extracellular promastigote stage of Leishmania infantum MCAN/ES/96/BCN150 assessed as reduction of parasite load after 48 hrs by resazurin dye-based fluorometric analysis; assay type: functional, organism-based; outline: as §1
Leishmania infantum [13] = experiment: Leishmanicidal activity against promastigote stage of Leishmania infantum MCAN/ES/96/BCN150 infected in BALB/c mouse assessed as reduction of parasite burden in spleen at 5 mg/kg, ip qd administered for 5 days measured after 7 days by limiting dilution assay relative to untreated control; assay type: functional; set-up: scale not given: the % may be the effect or the level left; conditions: route intraperitoneal
Outline: (§4)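 BALB/c mice infected intracardially under pentobarbital anaesthesia with 10^7 stationary L. infantum BCN150 promastigotes. From day 21 post-infection, dosed ip once daily for 5 days in 0.1 mL propylene glycol, with an untreated control group. Killed 7 days later; spleen and liver burdens by limiting dilution and expressed as % reduction versus controls.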

Leishmania infantum [14] = experiment: Leishmanicidal activity against promastigote stage of Leishmania infantum MCAN/ES/96/BCN150 infected in BALB/c mouse assessed as reduction of parasite burden in liver at 5 mg/kg, ip qd administered for 5 days measured after 7 days by limiting dilution assay relative to untreated control; assay type: functional; outline: as §4
[15] = Selectivity index, ratio of CC50 for mouse J774 cells to IC50 for extracellular promastigote stage of Leishmania amazonensis MHOM/Br/79/Maria; assay type: functional
[16] = Selectivity index, ratio of CC50 for mouse J774 cells to IC50 for extracellular promastigote stage of Leishmania infantum MCAN/ES/96/BCN150; assay type: functional
[17] = Trypanosoma cruzi, CL-B5, 72 h, read-out: IC50
[18] = Leishmania infantum, MCAN/ES/96/BCN150, 48 h, read-out: IC50
[19] = Leishmania amazonensis, MHOM/Br/79/Maria, 48 h, read-out: IC50

Row | Structure (SMILES) | IC50 (Leishmania braziliensis) [µM] | CC50 at 24 h [4] [µM] | IC50 (Leishmania guyanensis) [µM] | IC50 (Leishmania infantum [12]; [18]) [µM] | IC50 (Trypanosoma cruzi [2]) | IC50 (Leishmania amazonensis [11]; [19]) [µM] | also measured
1 | O=[N+]([O-])c1ccc(S(=O)(=O)Nc2cnccn2)cc1 | 61.5 | ≥ 300 | 84.2 | – | – | – | Ratio CC50/IC50 [1]: >4.7; IC50 (Trypanosoma cruzi [2]; [17]): 76.1 µM; CC50 at 24 h [3]: 317 µM; Activity (Trypanosoma cruzi [5]): inactive; Activity (Trypanosoma cruzi [6]): 14%; IC50 (Leishmania amazonensis [7]; j774): Not Active; Activity (Trypanosoma cruzi [8]): 57%; IC50 (Leishmania infantum [9]; j774): Not Active; IC50 (Trypanosoma cruzi [10]; Trypanosoma cruzi, CL-B5, NCTC-929, 168 h, read-out: IC50): 224 µM; IC50 (Leishmania amazonensis [11]): Not Active
2 | O=[N+]([O-])c1ccc(S(=O)(=O)Nc2ccc3ncsc3c2)cc1 | 31 | ≥ 300 | 53.7 | 85.5 | Not Active | 89.6 | –
3 | O=S(=O)(Nc1ccc2ncsc2c1)c1ccccc1 | 30.6 | ≥ 300 | 23.7 | 18.4 | Not Active | 82.6 | Activity (Leishmania infantum [13]): 53.51%; IC50 (Leishmania amazonensis [7]; Leishmania amazonensis, MHOM/Br/79/Maria, J774, 48 h, read-out: IC50): 77.5 µM; Activity (Leishmania infantum [14]): inactive; IC50 (Leishmania infantum [9]; Leishmania infantum, MCAN/ES/96/BCN150, J774, 48 h, read-out: IC50): 39.2 µM; IC50 (Trypanosoma cruzi [10]; nctc-929): Not Active; Ratio CC50/IC50 [15]: >3.1; Ratio CC50/IC50 [16]: > 13.9
4 | Cc1cc2cc(NS(=O)(=O)c3ccc([N+](=O)[O-])cc3)ccc2[nH]1 | 16.8 | 132 | 19.6 | 35.2 | – | 15.8 | –
5 | O=[N+]([O-])c1ccc(S(=O)(=O)Nc2ccc3nccnc3c2)cc1 | 60.8 | ≥ 300 | 101 | 81.7 | Not Active | 198 | –
6 | O=S(=O)(Nc1ccc2[nH]ncc2c1)c1ccc(F)cc1 | 86.6 | ≥ 300 | 102 | 65.4 | Not Active | 116 | –
7 | O=[N+]([O-])c1ccc(S(=O)(=O)Nc2ncccn2)cc1 | 48.8 | ≥ 300 | 46.4 | 76.4 | – | 68.6 | IC50 (Trypanosoma cruzi [2]; [17]): 156 µM
8 | O=S(=O)(Nc1nccc2ccccc12)c1ccc(Cl)cc1 | 37 | ≥ 300 | 4.3 | 51.4 | Not Active | 82.8 | –
9 | O=S(=O)(Nc1ccc2nccnc2c1)c1ccc(F)cc1 | 13.4 | 43.9 | 29.8 | 33.4 | – | 14.2 | –
10 | Cc1cc2cc(NS(=O)(=O)c3ccc(Cl)cc3)ccc2[nH]1 | 23 | 195 | 10.4 | 12.4 | – | 18.2 | –
11 | CC1CCCN(S(=O)(=O)c2ccccc2)C1 (configuration not stated) | 115 | ≥ 300 | 54.3 | 112 | Not Active | 40.9 | –
12 | Cc1cc2cc(NS(=O)(=O)c3cccc4ccccc34)ccc2[nH]1 | 11.6 | 24.6 | 13.6 | 11.9 | – | 7.4 | –
13 | O=S(=O)(Nc1nccc2ccccc12)c1ccccc1 | 162 | ≥ 300 | 93.5 | – | – | 93.5 | IC50 (Leishmania infantum [12]): Not Active
